Series [1] concerns the target Dipeptidyl peptidase 4 (Rattus norvegicus) (UniProt P14740). In words: Ex vivo percent inhibition of Dipeptidyl peptidase IV in rat plasma after 30 min at 4 umol/kg peroral dose. Type of series: functional, cell-free.
Series [2] has the same target. Nature of the series: Ex vivo percent inhibition of Dipeptidyl peptidase IV in rat plasma after 4 hr at 4 umol/kg peroral dose. Type of series: functional, cell-free.
The nature of series [3]: Oral bioavailability in rat. The class given is ADME, organism-based. Particulars: in vivo. The procedure, abridged:
(§1)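 Fasted adult male Sprague-Dawley rats (250–300 g), jugular-cannulated, given 10 mg/kg in water as iv bolus or oral gavage (n = 2 per route); serial heparinized blood to 12 h, plasma acetonitrile-precipitated and quantified by LC/MS. AUC by trapezoidal (oral) or log-linear (iv) integration; F = mean oral AUC / mean iv AUC.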

Series [4] can be described thus: Half life in rat. Type of series: ADME. Particulars: in vivo. Summed up:
as §1

Series [5] has as its target Dipeptidyl peptidase 4 (Rattus norvegicus) (UniProt P14740). In words: Ex vivo Dipeptidyl peptidase IV inhibition in rat plasma after 4 hr 4 umol/kg peroral dose. Type of series: functional, cell-free.
The target is the same in series [6]. In words: Effective dose for inhibition of Dipeptidyl peptidase IV in prediabetic rat model after 6 hr. Type of series: functional. The procedure, abridged: (§2)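 Fasted normal male Sprague-Dawley rats given oral doses; plasma (EDTA) taken 0.5, 2, 4 or 6 h postdose and DPP-IV activity read with fluorogenic Ala-Pro-AFC (0.1 mM, 50 mM Hepes/140 mM NaCl, ex 360/em 530 nm, initial 20 min rate). ED50 = 50% inhibitory dose from percent inhibition vs dose plot at each time point.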

Series [7] shares this target. In words: Effective dose for inhibition of Dipeptidyl peptidase IV in prediabetic rat model after 4 hr. Particulars: in the assay text read “fasted normal Sprague-Dawley rat” for “prediabetic rat model”. The class given is functional. Summed up:
as §2

Series [8] shares this target. Nature of the series: Effective dose for inhibition of Dipeptidyl peptidase IV in prediabetic rat model after 0.5 hr. The note with it: in the assay text read “fasted normal Sprague-Dawley rat model” for “prediabetic rat model”. Type of series: functional. Summed up: as §2
Series [9] shares this target. In words: Effective dose for inhibition of Dipeptidyl peptidase IV in prediabetic rat model after 2 hr. Particulars: in the assay text read “fasted normal Sprague-Dawley rat” for “prediabetic rat model”. Type of series: functional. Summed up:
as §2

For series [10], the target named is Cytochrome P450 3A4 (Homo sapiens, UniProt P08684). In words: Inhibitory concentration against Cytochrome 450 3A4. Type of series: ADME.
Cytochrome P450 3A4, sequence (P08684 whole entry): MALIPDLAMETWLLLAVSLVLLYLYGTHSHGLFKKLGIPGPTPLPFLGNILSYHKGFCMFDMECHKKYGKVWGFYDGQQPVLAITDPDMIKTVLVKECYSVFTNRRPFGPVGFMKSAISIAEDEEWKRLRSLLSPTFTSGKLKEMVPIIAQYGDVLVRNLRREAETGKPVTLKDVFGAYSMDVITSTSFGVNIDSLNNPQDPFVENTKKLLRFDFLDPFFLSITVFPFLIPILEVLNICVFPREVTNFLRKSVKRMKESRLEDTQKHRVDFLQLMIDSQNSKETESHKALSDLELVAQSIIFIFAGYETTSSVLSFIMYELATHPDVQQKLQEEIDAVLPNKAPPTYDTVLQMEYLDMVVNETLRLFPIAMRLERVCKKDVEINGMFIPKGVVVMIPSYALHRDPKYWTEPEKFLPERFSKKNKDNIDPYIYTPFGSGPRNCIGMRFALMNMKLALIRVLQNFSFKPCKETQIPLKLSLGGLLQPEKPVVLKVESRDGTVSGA
The target of series [11] is Dipeptidyl peptidase 4 (Homo sapiens, UniProt P27487). Nature of the series: In vitro inhibition constant against human Dipeptidyl peptidase IV. Summed up: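 Recombinant human DPP-IV expressed in CHO-DG44 cells, purified by anion exchange, gel filtration and MonoQ. […] IC50 from Hill fit (Morrison where needed), converted to Ki assuming competitive inhibition; mean ± SEM, ≥ triplicate.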
Dipeptidyl peptidase 4, sequence (P27487 whole entry): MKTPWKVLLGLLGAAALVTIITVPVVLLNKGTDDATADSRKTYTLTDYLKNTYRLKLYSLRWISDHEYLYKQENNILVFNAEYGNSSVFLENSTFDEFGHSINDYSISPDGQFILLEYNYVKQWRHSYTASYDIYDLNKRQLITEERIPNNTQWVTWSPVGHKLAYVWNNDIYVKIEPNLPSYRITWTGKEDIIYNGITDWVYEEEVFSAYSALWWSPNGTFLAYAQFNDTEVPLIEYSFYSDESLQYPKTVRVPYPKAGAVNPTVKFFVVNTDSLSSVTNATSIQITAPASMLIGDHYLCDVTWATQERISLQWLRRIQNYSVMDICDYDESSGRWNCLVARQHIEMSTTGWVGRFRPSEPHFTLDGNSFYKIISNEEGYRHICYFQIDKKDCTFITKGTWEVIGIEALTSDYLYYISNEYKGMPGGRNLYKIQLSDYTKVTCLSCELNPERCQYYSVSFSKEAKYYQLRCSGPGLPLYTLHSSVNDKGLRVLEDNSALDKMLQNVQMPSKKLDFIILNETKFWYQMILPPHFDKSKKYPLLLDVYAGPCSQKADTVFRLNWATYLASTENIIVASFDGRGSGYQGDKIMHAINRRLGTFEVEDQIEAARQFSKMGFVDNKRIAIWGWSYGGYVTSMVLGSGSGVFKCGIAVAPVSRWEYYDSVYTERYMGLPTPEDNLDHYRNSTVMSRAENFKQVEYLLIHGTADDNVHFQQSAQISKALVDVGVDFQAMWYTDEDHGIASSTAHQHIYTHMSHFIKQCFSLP

The structures appear in SMILES notation.

Dipeptidyl peptidase 4 (Rattus norvegicus), sequence (P14740 whole entry, looked up): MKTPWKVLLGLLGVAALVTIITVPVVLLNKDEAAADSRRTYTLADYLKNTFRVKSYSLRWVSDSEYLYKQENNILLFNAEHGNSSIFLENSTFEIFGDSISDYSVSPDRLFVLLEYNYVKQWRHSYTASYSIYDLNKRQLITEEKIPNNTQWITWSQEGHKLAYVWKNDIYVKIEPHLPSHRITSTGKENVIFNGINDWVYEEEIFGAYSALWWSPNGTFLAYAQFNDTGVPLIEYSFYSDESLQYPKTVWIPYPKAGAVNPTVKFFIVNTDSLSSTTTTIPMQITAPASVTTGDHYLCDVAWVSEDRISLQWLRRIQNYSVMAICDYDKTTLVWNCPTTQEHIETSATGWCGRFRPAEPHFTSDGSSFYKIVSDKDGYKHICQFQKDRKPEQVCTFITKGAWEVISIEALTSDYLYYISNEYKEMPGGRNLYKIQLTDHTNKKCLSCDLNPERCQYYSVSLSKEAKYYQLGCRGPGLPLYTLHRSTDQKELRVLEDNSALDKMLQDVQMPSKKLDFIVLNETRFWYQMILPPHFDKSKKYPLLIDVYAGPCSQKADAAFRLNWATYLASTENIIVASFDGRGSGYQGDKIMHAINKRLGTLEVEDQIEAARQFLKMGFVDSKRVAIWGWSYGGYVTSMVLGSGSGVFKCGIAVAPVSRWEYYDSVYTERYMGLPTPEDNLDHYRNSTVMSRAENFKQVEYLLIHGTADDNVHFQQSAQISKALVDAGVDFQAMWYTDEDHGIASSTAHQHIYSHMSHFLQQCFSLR

Regarding `CCC1([C@H](N)C(=O)N2[C@H](C#N)C[C@@H]3C[C@@H]32)CCCC1`, the inhibition in [1] came to 40%; in series [2], 44%.

The molecule `N#C[C@@H]1C[C@@H]2C[C@@H]2N1C(=O)[C@@H](N)C12CC3CC(CC(O)(C3)C1)C2` [SAXAGLIPTIN ANHYDROUS] showed a bioavailability in series [3] of 75%. The inhibition in series [1] and in series [5] was 87% throughout. In series [4], this molecule showed a half-life of 2.1 h. For the same molecule, the ED50 worked out at 0.5 µmol/kg in series [6] (in the assay text read “fasted normal Sprague-Dawley rat model” for “prediabetic rat model”), 0.3 µmol/kg in series [7], 0.12 µmol/kg in series [8] and 0.2 µmol/kg in [9].

With `N#C[C@@H]1C[C@@H]2C[C@@H]2N1C(=O)[C@@H](N)C12CC3CC(CC(C3)C1)C2`, in [10], the IC50 amounted to 20 µM. Further, the bioavailability in series [3] amounted to 2%. Also, the inhibition was determined as 84% in [1] and 83% in series [5].

Molecule `C=CC1([C@H](N)C(=O)N2[C@H](C#N)C[C@@H]3C[C@@H]32)CCCC1` yielded a bioavailability in series [3] of 5.3%. Besides, the inhibition in series [1] came to 71%; in series [2] it was 64%. This molecule came in with a Ki in series [11] of 0.0039 µM.

On to `C=CC1([C@H](N)C(=O)N2[C@H](C#N)C[C@@H]3C[C@@H]32)CCCCCC1`, for which the inhibition in series [1] came to 77%; in series [2], 66%.

Turning to `N#C[C@@H]1C[C@@H]2C[C@@H]2N1C(=O)[C@@H](N)C12CC3CC(CC(F)(C3)C1)C2`, the inhibition in series [1] was 80%; in [5], 61%.

For `C=CC(C)(C)[C@H](N)C(=O)N1[C@H](C#N)C[C@@H]2C[C@@H]21`, the inhibition in [1] came to 13%; in series [2], 10%.

As for `C=CC1([C@H](N)C(=O)N2[C@H](C#N)C[C@@H]3C[C@@H]32)CCC1`, the inhibition in series [1] is 42%; in series [2] it was 32%.

With `CCC(C)(C)[C@H](N)C(=O)N1[C@H](C#N)C[C@@H]2C[C@@H]21`, the inhibition in series [1] and in series [2] was 0% throughout.

For the molecule `N#C[C@@H]1C[C@@H]2C[C@@H]2N1C(=O)[C@@H](N)C1(CO)CCCCC1`, the values for the inhibition in series [1] and in series [2] were 17% and 8%, respectively.

`C=CC1([C@H](N)C(=O)N2[C@H](C#N)C[C@@H]3C[C@@H]32)CCCCC1`: the figures for the inhibition in series [1] and in series [2] were 76% and 60%, respectively.

As to `N#C[C@@H]1C[C@@H]2C[C@@H]2N1C(=O)[C@@H](N)C12CC3CC(O)(CC(O)(C3)C1)C2`, the inhibition in series [1] was 62%; in series [5] it was 57%.

Consider `C=CC(CC)(CC)[C@H](N)C(=O)N1[C@H](C#N)C[C@@H]2C[C@@H]21`, for which the inhibition in series [1] worked out at 39%; in series [2] it was 20%.

On to `N#C[C@@H]1C[C@@H]2C[C@@H]2N1C(=O)[C@@H](N)C1(CO)CCCC1`, for which, in [3], the bioavailability is 59%. The results for the inhibition in [1] and in series [2] were 69% and 56%, respectively. Further, the ED50 in [6] (in the assay text read “fasted normal Sprague-Dawley rat” for “prediabetic rat model”) was 11 µmol/kg; in series [7] it was 5 µmol/kg; in series [8] it was 0.4 µmol/kg; in series [9] it was 3.2 µmol/kg.

Take `N#C[C@@H]1C[C@@H]2C[C@@H]2N1C(=O)[C@@H](N)C1(CO)CCC1`: the figures for the inhibition in series [1] and in series [2] were 36% and 17%, respectively.

The values are drawn from ChEMBL document CHEMBL1140346 (J Med Chem, 2005).
